Screens from PubChem.
SENP1 FRET inh – human SENP1 catalytic domain inhibitors, primary screen, biochemical, FRET, uHTS. 360,000 tested, 0.21% active. recombinant SENP1 catalytic domain, CyPet-SUMO1-YPet FRET cleavage. AID 624204, 2012. inhibition, % at 10 µM. Sentrin-specific protease 1 (Homo sapiens), Q9P0U3;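 active = inhibition at least 30% at 10 µM, raw YFP signal under a set limit, fluorescence ratio 0.5 to 1.5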
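material = recombinant human SENP1 catalytic domain, His6-tagged | quantity = 20 pM enzyme | reagent = 25 nM SUMO1 FRET substrate | compound dosing = 10 µM single point, 0.5% DMSO | timing = 50 min enzyme reaction, room temperature, light-protected | detection = FRET, CFP and YFP emission | control set = no-enzyme low, enzyme-DMSO high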
SENP6 inh – SENP6 protease inhibitors, primary screen, biochemical, luminescence, uHTS; AID 2599, 2010; inhibition, % at 10 µM; 330,000 tested, 1.8% active; Recombinant SENP6 catalytic domain, aminoluciferin luminescence;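 active = inhibition above about 50% at the single tested dose, limit read from the data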
SENP8 block-1 – human SENP8 protease inhibitors, primary screen, biochemical, fluorescence, Nedd8 protein substrate, uHTS; 360,000 tested, 0.64% active; recombinant SENP8; inhibition, % at 20 µM; in the data active = inhibition mostly above about 40%, no sharp cut-off; inactive = mostly below about 27%
Target sequence (Q96LD8 whole entry, looked up): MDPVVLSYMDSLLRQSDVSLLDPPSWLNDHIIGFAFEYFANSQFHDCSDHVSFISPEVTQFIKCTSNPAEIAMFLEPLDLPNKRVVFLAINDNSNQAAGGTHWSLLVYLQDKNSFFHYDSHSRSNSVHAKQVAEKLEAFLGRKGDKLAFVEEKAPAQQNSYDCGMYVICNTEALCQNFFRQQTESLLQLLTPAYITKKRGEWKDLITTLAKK
SENP7 block – SENP7 protease inhibitors, primary screen, biochemical, luminescence, uHTS | inhibition, % at 5 µM | recombinant SENP7, Z-RLRGG-aminoluciferin luminescence, 40 min | Sentrin-specific protease 7 (Homo sapiens), Q9BQF6 | 330,000 tested, 1.5% active;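 active = inhibition above about 50% at the single test dose, limit read from the data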
Target sequence (Q9BQF6 706-1050 limits assumed): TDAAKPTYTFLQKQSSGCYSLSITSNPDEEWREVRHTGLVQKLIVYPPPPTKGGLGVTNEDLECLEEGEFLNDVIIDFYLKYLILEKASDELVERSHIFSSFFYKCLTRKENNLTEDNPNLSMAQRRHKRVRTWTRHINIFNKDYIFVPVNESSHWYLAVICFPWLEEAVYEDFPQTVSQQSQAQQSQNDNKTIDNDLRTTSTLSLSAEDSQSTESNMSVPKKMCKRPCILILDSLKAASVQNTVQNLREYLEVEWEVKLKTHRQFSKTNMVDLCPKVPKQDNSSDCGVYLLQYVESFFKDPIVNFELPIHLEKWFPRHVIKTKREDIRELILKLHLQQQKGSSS
SENP8 block-2 – SENP8 protease inhibitors, primary screen, biochemical, luminescence. inhibition, % at 10 µM. Sentrin-specific protease 8 (Homo sapiens), Q96LD8. AID 2540, 2010. 330,000 tested, 1.2% active. purified SENP8, Z-RLRGG-aminoluciferin cleavage; in the data active = inhibition above about 50%
SENP8 conf – SENP8 protease inhibitors, retest, confirmation, biochemical, luminescence, single concentration; shares compounds with SENP7 block; Recombinant SENP8, Z-RLRGG-aminoluciferin luminescence, 60 min; inhibition, % at 12.5 µM; 6,200 tested, 40% active;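 active = mean inhibition across replicates above about 50%, limit read from the data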
SENP6 confirm – SENP6 protease inhibitors, confirmation, biochemical, luminescence, single concentration. 6,200 tested, 58% active. recombinant SENP6, Z-RLRGG-aminoluciferin luminescence. shares compounds with SENP7 block. inhibition, % at 12.5 µM
SENP7 confirm – SENP7 protease inhibitors, retest, confirmation, biochemical, luminescence, single concentration | shares compounds with SENP7 block | recombinant SENP7, Z-RLRGG-aminoluciferin luminescence, 40 min | inhibition, % at 12.5 µM | 6,200 tested, 69% active | AID 488917, 2010
Casp3 select – caspase-3 protease inhibitors, confirmation, selectivity assay for SENP inhibitor project, biochemical, single concentration; shares compounds with SENP7 block; purified caspase-3, Z-DEVD-aminoluciferin luminescence, 60 min; inhibition, % at 12.5 µM; 6,200 tested, 60% active; AID 488918, 2010;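 active = mean inhibition above about 50%, limit read from the data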
Luc interf – counter-screen for SENP inhibitors: luminescence interference; shares compounds with SENP7 block; Pre-incubated SENP8/Z-RLRGG-aminoluciferin, luciferase luminescence interference; inhibition, % at 12.5 µM; 6,200 tested, 39% active;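 active = mean inhibition above about 50% when retested at one dose, limit read from the data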
A number is an active result; 0 = inactive; - = no result given. Only some compounds are listed: those with a hit (about 2.5% of all), similar ones and a draw of the others.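 The calls were made as follows, unless noted: active = mean inhibition above about 50% in the one-dose retest (limit read from the data); inactive = the rest.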

SMILES	SENP1 FRET inh	SENP6 inh	SENP8 block-1	SENP7 block	SENP8 block-2	SENP8 conf	SENP6 confirm	SENP7 confirm	Casp3 select	Luc interf
Cc1ccc(C2CCN(C(=O)Nc3ccc(F)cc3)C2)cc1 (stereo unspecified)	0	61	0	0	0	0	0	0	0	0
O=[N+]([O-])c1ccccc1CSc1nc2ccccc2o1	0	55	0	0	0	0	0	0	0	0
CC(C)(C)c1cnnn1-c1ccc(/C=N/Nc2ccc([N+](=O)[O-])cc2)cc1	0	0	0	0	64	0	0	0	0	0
Cc1[nH]n(C(N)=S)c(=O)c1N=Nc1cccc(C(F)(F)F)c1	0	79	0	0	81	0	0	0	0	0
O=C(Nc1ccc(-c2nc3cccnc3s2)cc1)C1CCCO1 (stereo unspecified)	0	93.1	0	93.6	89.9	94.8	95.0	101.3	97.0	79.3
COc1ccc(-c2nc(-c3ccncc3)no2)cc1	0	-	0	-	-	-	-	-	-	-
O=c1cc(-c2ccccc2)[nH]n1-c1ccc([N+](=O)[O-])cc1	0	83.8	0	0	79.2	85.9	92.9	99.7	90.0	70.7
CNC(=O)COC(=O)c1ccc(-c2nc3ccccc3s2)s1	0	97	0	97	93	0	0	51	52	0
Cc1ccc(S(=O)(=O)N2CCN(C(=O)CSCc3ccc(C(C)C)cc3)CC2)cc1	0	0	0	0	0	-	-	-	-	-
CN(C)CC1CCCCC1OC(=O)c1ccc(S(=O)(=O)N(C)c2ccccc2)cc1 (stereo unspecified)	0	0	0	0	0	-	-	-	-	-
Nc1c(-c2ccccc2)cnn1-c1ccccc1	0	78.6	0	82.9	70.2	74.7	72.4	93.8	88.3	78.1
COc1cc(/C=C/C(=O)O)cc(S(=O)(=O)Nc2ccc(S(=O)(=O)N3CCCCC3)cc2)c1OC	0	0	0	0	0	-	-	-	-	-
COc1ccc(NC(=O)c2ccc3c(c2)OCCO3)cc1OC	0	0	0	0	0	-	-	-	-	-
O=C(O)c1ccc(-c2nc3ccccc3s2)o1	0	91	0	78	77	87	84	92	61	82
CC(=O)NC(C)(c1ccccc1)c1nc(-c2cc(F)cc(F)c2)cs1 (stereo unspecified)	0	-	0	-	-	-	-	-	-	-
CC(C)(C)CNC(=O)c1cccc2c1C(=O)c1ccc(-c3cc4ccccc4o3)cc1S2(=O)=O	0	0	0	0	0	-	-	-	-	-
O=C(/C=C/Nc1cccc([N+](=O)[O-])c1)c1cccs1	0	70.0	0	62.2	0	0	53.1	88.3	58.3	57.4
CCOC(=O)CC(NC(=O)c1cc2cccc(OC)c2oc1=O)c1ccc(OC)cc1 (stereo unspecified)	0	0	0	0	0	-	-	-	-	-
CCc1ccc2oc(-c3cc(N)ccc3O)nc2c1	0	97	0	92	94	68	94	99	86	0
Cc1ccc(C(=O)N=c2sccn2C)cc1C	0	82	0	83	67	70	70	94	86	81
O=C1c2ccccc2CN1Cc1ccccc1	0	0	0	0	0	-	-	-	-	-
COc1ccc(CCNCc2ccccc2N2CCCC2)cc1	0	0	0	0	0	-	-	-	-	-
COCOc1ccc(-c2cc(=O)c3c(OCOC)cc(OCOC)cc3o2)cc1	0	0	0	0	0	-	-	-	-	-
COc1cccc(NC(=O)Nc2ccc3c(c2)nc(C)n3C)c1	0	91	0	90	78	86	85	98	94	86
Cc1oc2ccc(OCc3c(F)cccc3Cl)cc2c1C(=O)O	0	0	0	0	0	-	-	-	-	-
SMILES	SENP1 FRET inh	SENP6 inh	SENP8 block-1	SENP7 block	SENP8 block-2	SENP8 conf	SENP6 confirm	SENP7 confirm	Casp3 select	Luc interf
O=C(Nc1nnc(C(F)(F)F)s1)c1ccc(Br)s1	0	53	0	62	73	0	53	77	0	0
CC1CC(C)CN(CCCNC(=O)CN2C(=O)COc3ccc(S(=O)(=O)N4CCOCC4)cc32)C1 (stereo unspecified)	0	0	0	0	0	-	-	-	-	-
Cc1nc2nc(-c3ccc(F)cc3)cn2nc1C	0	67.4	0	0	71.2	0	91.9	100.1	96.6	54.4
O=C(O)c1ccc(-c2noc(-c3cccc(F)c3)n2)cc1	0	97	0	96	95	98	99	101	97	95
COc1ccc(-c2cc(C(=O)N3CCCCCC3)no2)cc1	0	57	0	0	0	0	50	83	56	0
Cc1cnc(C(=O)Nc2cccc3ncccc23)cn1	0	0	0	0	0	-	-	-	-	-
CCC1CSC(Nc2ccc(C(=O)/C=C/c3cccc(C)c3)cc2)=N1 (stereo unspecified)	0	54	0	0	0	0	0	0	0	0
CCCCN1C(C)=CC(=C2C(=O)c3ccccc3C2=O)C=C1C	0	60	0	0	0	61	60	81	85	0
c1cncc(-c2noc(-c3ccc4ccccc4c3)n2)c1	0	90	0	91	83	56	69	94	75	0
Cc1ccc(NC(=O)NNS(=O)(=O)c2ccc(Br)cc2)cc1	0	0	0	0	0	-	-	-	-	-
O=C(/C=C\c1ccccc1)Nc1nccs1	0	83	0	88	61	59	61	95	88	0
O=S(=O)(Nc1ccc(-c2nc3cccnc3s2)cc1)c1ccc(Cl)s1	0	58	0	0	0	0	0	54	0	0
CC(=O)Nn1cc2c(c1-c1ccccc1)c(=O)n(C)c(=O)n2C	0	0	0	0	0	-	-	-	-	-
O=C(Nc1ccc(C(=O)N2CCCCC2)cc1)C1=CSCCO1	0	79	0	81	68	78	74	91	91	77
NC(CO)(CO)COCc1ccccc1	0	0	0	0	0	-	-	-	-	-
Cc1cc(C)cc(OCC(=O)N(Cc2ccccc2)C2CCS(=O)(=O)C2)c1 (stereo unspecified)	0	0	0	0	0	-	-	-	-	-
O=C(N/N=C/c1ccc(N2CCOCC2)cc1)c1ccc(NS(=O)(=O)c2cccs2)cc1	0	0	0	0	0	-	-	-	-	-
O=C(Nc1cc(Cl)ccc1Cl)c1ccco1	0	0	0	0	0	-	-	-	-	-
CCN1C(=O)[C@H]2[C@@H](c3ccc(Cl)cc3)N3C(=O)CN(CC4CC4)C(=O)[C@@]3(Cc3ccccc3)[C@H]2C1=O	0	0	0	0	0	-	-	-	-	-
O=C(O)c1ccc(Cl)c2c1C1C=CCC1C(c1ccccn1)N2 (stereo unspecified)	-	0	-	0	0	-	-	-	-	-
